The target in this assay is Metabotropic glutamate receptor 1 (Homo sapiens, UniProt Q13255). Put plainly: Negative allosteric modulation of human mGlu1 receptor expressed in HEK293A TREx cells assessed as calcium flux after 45 mins. Summed up: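 HEK293A TREx cells stably expressing human mGlu1 were induced overnight with 50 ng/mL tetracycline at 37 °C. Ten-point 1:3 compound series were added for 2.3 min, then an EC20 of glutamate, then an EC80 of glutamate 1.9 min later. Ca2+ flux was read for 1.7 min. Values are the average of n ≥ 3.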
Chain of Metabotropic glutamate receptor 1 (Q13255 whole entry): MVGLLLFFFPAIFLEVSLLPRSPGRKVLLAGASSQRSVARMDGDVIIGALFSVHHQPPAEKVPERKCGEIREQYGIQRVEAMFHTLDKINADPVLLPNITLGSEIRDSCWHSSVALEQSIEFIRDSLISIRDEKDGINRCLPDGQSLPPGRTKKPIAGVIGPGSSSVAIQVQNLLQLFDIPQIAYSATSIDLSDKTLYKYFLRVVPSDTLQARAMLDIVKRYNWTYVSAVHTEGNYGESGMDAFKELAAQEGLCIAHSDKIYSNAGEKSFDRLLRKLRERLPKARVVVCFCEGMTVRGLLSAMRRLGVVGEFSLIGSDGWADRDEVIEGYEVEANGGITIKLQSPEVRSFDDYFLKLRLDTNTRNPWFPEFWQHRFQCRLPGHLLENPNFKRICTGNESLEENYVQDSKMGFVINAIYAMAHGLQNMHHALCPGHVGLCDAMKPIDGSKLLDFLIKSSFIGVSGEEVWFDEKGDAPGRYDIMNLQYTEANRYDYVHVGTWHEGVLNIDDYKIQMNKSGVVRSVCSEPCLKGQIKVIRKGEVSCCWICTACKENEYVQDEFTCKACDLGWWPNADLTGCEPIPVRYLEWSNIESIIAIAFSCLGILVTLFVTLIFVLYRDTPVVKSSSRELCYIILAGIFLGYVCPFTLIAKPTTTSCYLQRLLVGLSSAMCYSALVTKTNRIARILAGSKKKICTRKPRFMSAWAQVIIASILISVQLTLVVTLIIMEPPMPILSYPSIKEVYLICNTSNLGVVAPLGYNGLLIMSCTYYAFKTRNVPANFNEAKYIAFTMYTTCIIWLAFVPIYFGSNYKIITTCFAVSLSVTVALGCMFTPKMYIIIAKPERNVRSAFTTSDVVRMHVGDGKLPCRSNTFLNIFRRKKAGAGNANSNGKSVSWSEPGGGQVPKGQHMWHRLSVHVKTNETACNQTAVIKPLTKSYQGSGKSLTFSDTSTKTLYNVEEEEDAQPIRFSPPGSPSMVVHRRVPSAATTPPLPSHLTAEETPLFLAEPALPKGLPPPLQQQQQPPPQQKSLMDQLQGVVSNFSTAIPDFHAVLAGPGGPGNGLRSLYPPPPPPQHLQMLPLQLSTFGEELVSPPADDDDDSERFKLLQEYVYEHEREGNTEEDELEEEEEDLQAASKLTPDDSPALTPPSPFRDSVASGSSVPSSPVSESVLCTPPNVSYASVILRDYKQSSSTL
(In general: Calcium flux is commonly read through the fluorescence of an indicator in the cells.)

One may read the IC50 as the point on the concentration scale where inhibition reaches its midpoint.

Regarding `CC(C)(C)CC(=O)N1C[C@@H]2CN(c3ccccn3)C[C@@H]2C1`, the concentration for half-maximal inhibition (IC50) was > 31.6 µM.

For `CC(C)(C)C(=O)N1C[C@@H]2CN(c3ccccn3)C[C@@H]2C1`, the concentration for half-maximal inhibition (IC50) is > 31.6 µM.

The values above are taken from BindingDB's records for doi:10.1016/j.bmcl.2013.07.029 (Vanderbilt University Medical Center, 2013).
